Screening data deposited in PubChem BioAssay by several laboratories.
Shown are actives, neighbours in structure and some others; about 1.5% of the full set was active somewhere.
NRP1-CendR mod – NRP-1/CendR interaction modulation; O14786; FAM-RPARPAR peptide binding to NRP-1, fluorescence polarization; inhibition, % at 25 µM; 0.85% of 360,000 active;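 active means inhibition or corrected inhibition above about 18%, plus a signal ratio from 0.5 to 1.5, limit read from the data, passing the limit was not always enough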
DAGLB inh – blocks human DAGLB lipase activity; HEK293T DAGLB membrane lysate, EnzChek fluorogenic substrate; inhibition, % at 5.17 µM; 0.059% of 340,000 active; AID 504411; in the data active means inhibition above about 34%;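 further: 0% = enzyme with vehicle and 100% = wells lacking enzyme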
MT1-MMP act inh – MT1-MMP (human) activation inhibition | HT1080 RFP-PRO-GFP cells, GFP/RFP ratio fluorescence, overnight; percent of plate control window, DMSO zero | GFP/RFP ratio change, % at 20 µM | 0.061% of 360,000 active | AID 651647;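 active means GFP/RFP ratio change of at least 30% with cell ATP level not reduced by more than half and red fluorescence within 50% of control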
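Material: RFP-PRO-GFP reporter HT1080 cells. Dosing: single-point 20 µM compound, 1% DMSO. Controls: DMSO and RFP-L50D-GFP cell wells. Timing: cells overnight before dosing, compound overnight, 37 °C, 5% CO2. Measure: GFP/RFP fluorescence ratio.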
UCH37 inh – blocks the human deubiquitinase UCH37; Q9Y5K5; purified proteasome/UCH37, Ub-AMC cleavage fluorescence; inhibition, % (no concentration beside the values); 0.33% of 330,000 active; AID 588478;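 active means mean inhibition over replicate wells above about 20%, limit read from the data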;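 further: 0% = compound-free wells with enzyme and 100% = wells lacking proteasome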
Target sequence (Q9Y5K5 whole entry, looked up): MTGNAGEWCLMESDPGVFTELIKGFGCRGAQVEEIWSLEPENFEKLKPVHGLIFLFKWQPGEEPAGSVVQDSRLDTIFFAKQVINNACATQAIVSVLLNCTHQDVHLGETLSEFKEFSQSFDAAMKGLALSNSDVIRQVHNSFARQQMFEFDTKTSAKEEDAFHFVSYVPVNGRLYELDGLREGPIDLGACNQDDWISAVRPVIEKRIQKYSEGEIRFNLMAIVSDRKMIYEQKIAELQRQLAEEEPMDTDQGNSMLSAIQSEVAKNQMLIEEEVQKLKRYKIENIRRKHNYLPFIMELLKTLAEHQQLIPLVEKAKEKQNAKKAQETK
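Signal – fluorescence, ex 355 nm, em 460 nm · System – Proteasome-bound UCH37 · Input – 0.15 nM proteasome as dispensed · Timing – 30 min preincubation with enzyme, 25 min cleavage at room temperature · Read-out basis – percent inhibition of cleavage signal versus uninhibited and no-proteasome wells · Medium – Tris-HCl pH 7.4 with ATP-MgCl2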
Fh CTSL1 inh – counter-screen for PFM18AAP inhibitors: inhibitors of F. hepatica cathepsin L1 | recombinant F. hepatica cathepsin L1, Z-Leu-Arg-MCA fluorescence | inhibition, % at 5.96 µM | 0.49% of 300,000 active;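 active means inhibition above the mean of all tested compounds plus 3 SD, set per screening campaign, cut at about 17% in these data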;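 further: 0% = plate median of test compound wells and 100% = 1 µM Z-Phe-Ala-diazomethylketone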
* = called active by the depositor; x = no result given.

SMILES	NRP1-CendR mod	DAGLB inh	MT1-MMP act inh	UCH37 inh	Fh CTSL1 inh
O=C1C(Cl)=C(N2CCC(C(=O)O)CC2)C(=O)c2ccccc21	35*	-2	-6	78*	7
O=C1c2ccccc2C(=O)c2c(NCc3cccnc3)cccc21	-15	12	28	2	1
CC(=NNC(=O)CC(C)C)c1c(C(F)(F)F)[nH]n(-c2nc3ccccc3s2)c1=O	x	x	x	4	x
CN(C(=O)CSc1ncnc2scc(-c3ccccc3)c12)C1CCS(=O)(=O)C1 (stereo not drawn)	-12	0	-6	-1	17*
CC(=NNC(=O)C1CCCC1)c1ccc(Cl)cc1	x	x	x	9	x
O=C(COc1ccc(Cl)cc1)NCCCNC(=O)c1cccnc1	2	-1	1	-1	17*
Cc1nn(Cc2c(F)c(F)c(F)c(F)c2F)c(C)c1NC(=O)c1ccc(COc2ccc(Cl)cc2Cl)o1	3	-5	-2	5	17*
COc1ccc(C(=O)C(CN2CCOCC2)c2ccccc2)cc1 (stereo not drawn)	4	7	-6	0	-3
CC(C)(C)C(C(=O)NC1CCCC1)N1CCN(c2ncccc2C#N)CC1 (stereo not drawn)	30*	x	-15	x	x
CCCN(CCC)c1nc(N(CCC)CCC)[nH]c(=O)n1	-6	1	4	5	1
CN(CC(=O)Nc1cccnc1)S(=O)(=O)c1cc(Cl)ccc1Cl	5	0	1	3	-1
Cc1noc(C)c1NC(=O)Nc1cccc2c1O[C@H](CN(C)C(=O)NC1CCCCC1)[C@@H](C)CN([C@H](C)CO)C2=O	25*	2	0	4	x
O=C(NN=Cc1cccnc1)c1ccc(NC(=O)c2ccc(Cl)cc2)cc1	x	x	x	6	x
CCOC(=O)C[C@H]1c2cc(F)ccc2S(=O)(=O)N1c1cccc(OC)c1	-10	-1	2	0	-3
O=C(O)c1ccc2[nH]c3c(c2c1)CCCC3	8	0	1	21*	x
CCN(CC)CCN(C(=O)CCS(=O)(=O)c1ccccc1)c1nc2cc3c(cc2s1)OCO3	10	3	-2	1	76*
COc1ccc(C(=O)COC(=O)CNC(=O)C2CCCCC2)c(OC)c1	4	2	-2	3	35*
CCC(=O)NC(c1cccs1)c1cc([N+](=O)[O-])c2cccnc2c1O (stereo not drawn)	2	22	8	20*	0
CC(=NNC(=O)CNc1ccc(Cl)cc1C)c1ccc(C)cc1	x	x	x	34*	x
Cc1cc2cc(CNC(=O)c3cccc([N+](=O)[O-])c3)ccc2n1C	12	-1	-1	2	1
O=C(CSc1nnc(SCc2ccc(Cl)cc2)s1)c1ccc2c(c1)OCO2	0	-12	1	22*	-7
CN(C(=O)c1ccc(NC(=O)Cc2cccc(NC(=O)C3CCN(C(=O)C4CCCCC4)CC3)c2)cc1)C1CC1	5	-1	1	x	x
COCCNc1nnc(SCC(=O)c2ccc3c(c2)OCO3)s1	2	-1	-1	3	-3
CCCN(C=Nc1sc2c(c1C#N)CCCCC2)CCC	x	x	x	3	x
COc1ccc(S(=O)(=O)N2CCC(C(=O)N3CCc4ccccc4C3)CC2)cc1	19	-3	3	2	0
SMILES	NRP1-CendR mod	DAGLB inh	MT1-MMP act inh	UCH37 inh	Fh CTSL1 inh
CCN(CCO)c1nc(SC)nc2c1sc1nc(-c3ccco3)c3c(c12)CCC3	0	-3	-7	x	18*
O=C(c1cc2ncc(CCCl)cn2n1)N1CCCCCC1	-2	0	7	-2	-4
CC(=O)NS(=O)(=O)c1ccc(NC(=S)Nc2ccccc2)cc1	7	1	1	5	-4
O=C(O)c1ccc(NC2=C(n3nnc4ccccc43)C(=O)c3ccccc3C2=O)cc1	16	1	14	x	34*
CCN(CC)S(=O)(=O)N1CCC(C(=O)NCCC2=CCCCC2)CC1	27*	-2	0	-1	-2
O=C1CCn2c1c(O)c1ccccc1c2=O	10	-4	-37	x	x
O=C1C(Nc2ccccc2)=C/C(=N/S(=O)(=O)c2cccs2)c2ccccc21	22	28	-3	x	82*
Cc1ccc(-n2c(C)cc(/C=C3\NC(=O)NC3=O)c2C)c(C)c1	-1	3	3	-5	17*
COc1cc2c(cc1OC)C(C1C(=O)CC(C)(C)CC1=O)N(C(=O)CCl)CC2 (stereo not drawn)	4	1	-2	-3	17*
COc1cc(/C=N/N=C2/C(=O)Nc3ccccc32)cc(OC)c1O	25*	8	5	x	-2
COc1cc2c(cc1OC)C(c1cc(Br)ccc1F)N(C(=O)CCl)CC2 (stereo not drawn)	2	4	3	x	89*
CCOC(=O)N1CCN(C(=O)Nc2ccc3nc(C)c(C)nc3c2)CC1	44*	-2	3	-62	3
COc1ccc(NS(=O)(=O)c2cc(NC(=O)C3=NN(c4ccccc4)C(=O)CC3)ccc2OC)cc1	27*	0	-3	-1	x
COc1ccc(-c2nc(NN=C(C)c3ccc(O)cc3)c3ccccc3n2)cc1	x	x	x	4	x
O=C1CCCCN1CCc1c[nH]c2ccccc12	1	-1	-1	5	0
Cc1cc(O)c(C=NNc2ccc(Cl)cc2)c(=O)o1	x	x	x	7	x
COCCn1c(Cc2ccccc2)nnc1SCC(=O)NC1CC1	25*	1	-3	0	-7
Cc1nnc(C)n1N=Cc1cccc(Oc2ccccc2)c1	x	x	x	1	x
Cc1ccc(CNC(=O)CSc2n[nH]c(N)n2)cc1	24*	-4	2	3	0
COc1cccc(/C=N/NC(N)=S)c1OCc1cccc(Cl)c1	-15	-2	-5	x	17*
c1ccc(-n2nnnc2CN2CCOCC2)cc1	-8	-1	0	5	3
O=C(O)CC/C(=C\c1ccc(Cl)c([N+](=O)[O-])c1)c1nc2ccccc2s1	2	7	14	7	12
CC(N=C1NS(=O)(=O)c2ccccc21)C(=O)NCCCc1ccccc1 (stereo not drawn)	-14	-2	2	0	2
CC(=NNC(=O)c1ccc(Cl)c(S(=O)(=O)Nc2ccccc2Cl)c1)c1ccncc1	x	x	x	3	x
Cc1cc2c(cc(C(=O)OC(C(=O)NCc3ccco3)C(C)C)n2C)o1 (stereo not drawn)	16	-14	x	3	24*
SMILES	NRP1-CendR mod	DAGLB inh	MT1-MMP act inh	UCH37 inh	Fh CTSL1 inh
O=C(NN=Cc1ccc(OC(=O)c2cccs2)cc1)c1ccc(Cl)cc1	x	x	x	4	x
O=C(c1ccc(-c2cccc(C(F)(F)F)c2)o1)N1CCCC(C(F)(F)F)C1 (stereo not drawn)	22*	-12	1	-1	0
COc1ccc2c(c1)N(C)/C(=C1/SC(=NCc3ccccc3)N(c3ccccc3)C1=O)S2	27*	-4	-3	-6	-1
Cc1noc(C)c1C=NNc1ccccn1	x	x	x	5	x
O=C(NN=Cc1ccco1)c1ccccn1	x	x	x	7	x
CCC1(CC)NC(=O)NC1=O	15	-1	4	32*	-1
CCNc1nc(NC(C)C)nc(N(C#N)CC(=O)OC)n1	4	-1	1	2	71*
